Assay results: ChEMBL document CHEMBL1287649, “Synthesis and anti-tubercular and antimicrobial activities of some 2r,4c-diaryl-3-azabicyclo[3.3.1]nonan-9-one N-isonicotinoylhydrazone derivatives” (2010)

Legend:
[1] = tested on: Mycobacterium tuberculosis; experiment: Antitubercular activity against isoniazid-resistant Mycobacterium tuberculosis assessed as reduction of relative light unit at 2 ug/ml after 72 hrs by luciferase reporter phage assay relative to control; assay type: functional; set-up: scale not given: the % may be the effect or the level left
Outline: (§1)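 Luciferase reporter phage assay. Luminescence (RLU) integrated for 10 s on a luminometer, in duplicate per sample and averaged. Percent RLU reduction calculated against untreated control. Run repeated if the control mean RLU was below 1000.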

[2] = tested on: Mycobacterium tuberculosis; experiment: Antitubercular activity against isoniazid-resistant Mycobacterium tuberculosis assessed as reduction of relative light unit at 1 ug/ml after 72 hrs by luciferase reporter phage assay relative to control; assay type: functional; set-up: scale not given: the % may be the effect or the level left; outline: as §1

O=C(N/N=C1\C2CCCC1[C@H](c1ccc(Cl)cc1)N[C@@H]2c1ccc(Cl)cc1)c1ccncc1
Activity [1]: 73.28% | Activity [2]: 63.61%

O=C(N/N=C1\C2CCCC1[C@H](c1ccccc1)N[C@@H]2c1ccccc1)c1ccncc1
Activity [1]: 77.52% | Activity [2]: 69.6%

Cc1ccc([C@H]2N[C@@H](c3ccc(C)cc3)C3CCCC2/C3=N\NC(=O)c2ccncc2)cc1
Activity [1]: 71.07% | Activity [2]: 62.3%

COc1ccc([C@H]2N[C@@H](c3ccc(OC)cc3)C3CCCC2/C3=N\NC(=O)c2ccncc2)cc1
Activity [1]: 74.19% | Activity [2]: 67.07%

O=C(N/N=C1\C2CCCC1[C@H](c1ccc(F)cc1)N[C@@H]2c1ccc(F)cc1)c1ccncc1
Activity [1]: 75.08% | Activity [2]: 67.63%

COc1cccc([C@H]2N[C@@H](c3cccc(OC)c3)C3CCCC2/C3=N\NC(=O)c2ccncc2)c1
Activity [1]: 78.33% | Activity [2]: 69.18%

O=C(N/N=C1\C2CCCC1[C@H](c1cccc(Cl)c1)N[C@@H]2c1cccc(Cl)c1)c1ccncc1
Activity [1]: 75.83% | Activity [2]: 65.42%

NNC(=O)c1ccncc1 [ISONIAZID]
Activity [1]: 95.85% | Activity [2]: 89.65%
